The source made the active and inactive calls. The rule behind the calls is not given here.
Columns and labels:
[1] = tested on: von Hippel-Lindau disease tumor suppressor/Epidermal growth factor receptor (Homo sapiens), P00533+P40337 [L858R,T790M]; test: Protac activity at VHL/EGFR L858R/T790M mutant in human H1975 cells assessed as induction of degradation of EGFR at 0.33 to 1 uM incubated for 24 hrs by Western blot analysis; format: cell-based; conditions: NCI-H1975, dose 0.33-1 µM
Outline: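 H1975 cells, after 24 h seeding, treated at the stated concentrations for 24 h. EGFR by Western blot with β-actin loading control.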

[2] = tested on: HCC827; test: Induction of apoptosis in human HCC827 cells assessed as apoptotic cells at 10 nM measured after 48 hrs by AnnexinV-FITC/propidium iodide staining based flow cytometry analysis relative to control; format: functional
Outline: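 To measure apoptosis, cells were seeded at 0.5–1 × 10⁶ per well, grown 24 h, then treated for 48 h. Collected cells were stained with an Annexin V-FITC apoptosis detection kit following its instructions, and apoptosis rate was read by flow cytometry. n = 2.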

[3] = tested on: von Hippel-Lindau disease tumor suppressor/Epidermal growth factor receptor (Homo sapiens), P00533+P40337 [L858R,T790M]; test: Protac activity at VHL/EGFR L858R/T790M mutant in human H1975 cells assessed as induction of degradation of EGFR by measuring reduction in EGFR phosphorylation at 100 nM incubated for 48 hrs by Western blot analysis; format: cell-based; conditions: NCI-H1975
Outline: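 HCC827 or H1975 cells treated at the stated concentrations for 48 h. Lysates probed by Western blot for EGFR, P-EGFR, Akt and P-Akt (each 1:1000); n = 2.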

[4] = tested on: von Hippel-Lindau disease tumor suppressor/Epidermal growth factor receptor (Homo sapiens), P00533+P40337 [UNDEFINED MUTATION]; test: Protac activity at VHL/EGFR del19 mutant in human HCC827 cells assessed as induction of EGFR degradation at 0.033 uM pretreated with ubiquitination inhibitor, MLN4924 for 2 hrs followed by incubation with compound for 24 hrs by Western blot analysis; format: cell-based

Cc1ncsc1-c1ccc(CNC(=O)[C@@H]2C[C@@H](O)CN2C(=O)[C@@H](NC(=O)CCCCCCN2CCN(c3ccc(Nc4ncc5nc(Nc6ccccc6)n(C6CCCC6)c5n4)cc3)CC2)C(C)(C)C)cc1
Activity [1]: Active
Activity [2]: 31.07%
Activity [3]: Active
Activity [4]: inactive
